Assay results published in ChEMBL document CHEMBL2331355, “Synthesis, structure activity relationship and mode of action of 3-substitutedphenyl-1-(2,2,8,8-tetramethyl-3,4,9,10-tetrahydro-2H,8H-pyrano[2,3-f]chromen-6-yl)-propenones as novel anticancer agents in human leukaemia HL-60 cells” (Eur J Med Chem, 2013).
Active and inactive are the calls of the source. The calls are words filed in the database; no cut-off is given here.

Key:
HL-60 [1] = assay: Induction of apoptosis in human HL60 cells assessed as apoptotic bodies at 20 uM after 24 hrs by Hoechst 33258 staining; format: functional, cell-based
Method in brief: (§1)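 HL-60 cells (1 × 10⁶/2 ml) treated 24 h at 15 and 20 µM, pelleted at 300 g and washed. Stained with Hoechst 33258, then examined under an inverted fluorescence microscope (10×, UV excitation) for nuclear condensation, blebbing and apoptotic bodies.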

HL-60 [2] = assay: Cell cycle arrest in human HL60 cells assessed as S phase cells at 10 uM after 24 hrs by PI staining-based flow cytometric analysis (reference value: 49%); format: functional
HL-60 [3] = assay: Cell cycle arrest in human HL60 cells assessed as accumulation of G0/G1 phase cells at 15 uM after 24 hrs by PI staining-based flow cytometric analysis (reference value: 48%); format: functional
MDA-MB-435 [4] = assay: Growth inhibition of human MDA-MB-435 cells at 50 uM after 48 hrs by MTT assay; format: functional; conditions: MDA-MB-435, 48 h, read-out: GI
Method in brief: (§2)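 Single-concentration MTT screen at 50 µM over 48 h in 96-well plates. Compounds giving >50% inhibition were rescreened at 30 µM. OD read at 570 nm, reference 620 nm. Result expressed as % growth inhibition versus untreated control. Mitomycin C, adriamycin or 5-fluorouracil used as positive controls. Mean ± SD of three independent experiments.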

PC-3 [5] = assay: Cytotoxicity against human PC3 cells after 48 hrs by MTT assay; format: functional, cell-based; conditions: PC-3, 48 h
Method in brief: (§3)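 MTT assay in 96-well plates, 48 h exposure across 1–100 µM. OD read at 570 nm against a 620 nm reference. Untreated control OD taken as 100% viability. IC50 derived from the concentration–response curves. Mean ± SD, n = 8 wells, from three independent experiments.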

HL-60 [6] = assay: Cell cycle arrest in human HL60 cells assessed as S phase cells at 5 uM after 24 hrs by PI staining-based flow cytometric analysis (reference value: 49%); format: functional
HL-60 [7] = assay: Induction of apoptosis in human HL60 cells at 20 uM after 24 hrs by PI-staining based flow cytometric analysis (reference value: 0.7 %); format: functional
Caco-2 [8] = assay: Growth inhibition of human Caco2 cells at 30 uM after 48 hrs by MTT assay; format: functional, cell-based; method in brief: as §2
HL-60 [9] = assay: Cell cycle arrest in human HL60 cells assessed as decrease in S phase cells after 24 hrs by PI staining-based flow cytometric analysis; format: functional
HL-60 [10] = assay: Induction of mitochondrial membrane potential loss in human HL60 cells at 20 uM after 24 hrs by rhodamine-123 staining method (reference value: 7%); format: functional
Method in brief: (§4)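 HL-60 cells (1 × 10⁶/2 ml/well) treated 24 h at 15 or 20 µM, then incubated with rhodamine-123 (200 nM) for 40 min. Loss of dye uptake measured by flow cytometry. Camptothecin (4 µM, 6 h) as positive control. Representative of three experiments.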

HL-60 [11] = assay: Induction of apoptosis in human HL60 cells at 10 uM after 24 hrs by PI-staining based flow cytometric analysis (reference value: 0.7 %); format: functional
Caco-2 [12] = assay: Cytotoxicity against human Caco2 cells after 48 hrs by MTT assay; format: functional, cell-based; conditions: Caco-2, 48 h; method in brief: as §3
MCF7 [13] = assay: Growth inhibition of human MCF7 cells at 50 uM after 48 hrs by MTT assay; format: functional; conditions: MCF7, 48 h, read-out: GI; method in brief: as §2
HL-60 [14] = assay: Induction of apoptosis in human HL60 cells at 15 uM after 24 hrs by PI-staining based flow cytometric analysis (reference value: 0.7 %); format: functional
HL-60 [15] = assay: Cell cycle arrest in human HL60 cells assessed as accumulation of G0/G1 phase cells at 5 uM after 24 hrs by PI staining-based flow cytometric analysis (reference value: 48%); format: functional
HL-60 [16] = assay: Induction of apoptosis in human HL60 cells assessed as accumulation of sub-G0/G1 phase cells after 24 hrs by PI-staining based flow cytometric analysis; format: functional, cell-based
MIA PaCa-2 [17] = assay: Growth inhibition of human MIAPaCa2 cells at 30 uM after 48 hrs by MTT assay; format: functional, cell-based; method in brief: as §2
HL-60 [18] = assay: Induction of mitochondrial membrane potential loss in human HL60 cells at 15 uM after 24 hrs by rhodamine-123 staining method (reference value: 7%); format: functional; method in brief: as §4
HL-60 [19] = assay: Cell cycle arrest in human HL60 cells assessed as G2/M phase cells at 20 uM after 24 hrs by PI staining-based flow cytometric analysis (reference value: 3%); format: functional
HL-60 [20] = assay: Induction of apoptosis in human HL60 cells assessed as nuclear blebbing after 24 hrs by Hoechst 33258 staining; format: functional, cell-based; method in brief: as §1
ASPC1 = assay: Growth inhibition of human AsPC1 cells at 30 uM after 48 hrs by MTT assay; format: functional, cell-based; method in brief: as §2
HL-60 [21] = assay: Cell cycle arrest in human HL60 cells assessed as accumulation of G0/G1 phase cells at 10 uM after 24 hrs by PI staining-based flow cytometric analysis (reference value: 48%); format: functional
MIA PaCa-2 [22] = assay: Cytotoxicity against human MIAPaCa2 cells after 48 hrs by MTT assay; format: functional, cell-based; conditions: MIA PaCa-2, 48 h; method in brief: as §3
HL-60 [23] = assay: Cell cycle arrest in human HL60 cells assessed as G2/M phase cells at 5 uM after 24 hrs by PI staining-based flow cytometric analysis (reference value: 3%); format: functional
HL-60 [24] = assay: Cell cycle arrest in human HL60 cells assessed as decrease in G2/M phase cells after 24 hrs by PI staining-based flow cytometric analysis; format: functional
MDA-MB-435 [25] = assay: Growth inhibition of human MDA-MB-435 cells at 30 uM after 48 hrs by MTT assay; format: functional, cell-based; method in brief: as §2
HL-60 [26] = assay: Growth inhibition of human HL60 cells at 50 uM after 48 hrs by MTT assay; format: functional; conditions: HL-60, 48 h, read-out: GI; method in brief: as §2
HL-60 [27] = assay: Induction of apoptosis in human HL60 cells assessed as nuclear condensation after 24 hrs by Hoechst 33258 staining; format: functional, cell-based; method in brief: as §1
HL-60 [28] = assay: Cytotoxicity against human HL60 cells after 24 hrs by MTT assay; format: functional, cell-based; conditions: HL-60, 24 h
Method in brief: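 HL-60 cells exposed 24 h to a range of concentrations, then MTT reduction measured. Untreated control OD taken as 100% viability; IC50 derived from the curve. Mean ± SD, n = 8 wells, three independent experiments.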

MCF7 [29] = assay: Growth inhibition of human MCF7 cells at 30 uM after 48 hrs by MTT assay; format: functional, cell-based; method in brief: as §2
PC-3 [30] = assay: Growth inhibition of human PC3 cells at 30 uM after 48 hrs by MTT assay; format: functional, cell-based; method in brief: as §2
PC-3 [31] = assay: Growth inhibition of human PC3 cells at 50 uM after 48 hrs by MTT assay; format: functional; conditions: PC-3, 48 h, read-out: GI; method in brief: as §2
HL-60 [32] = assay: Induction of apoptosis in human HL60 cells assessed as DNA fragmentation at 20 uM after 24 hrs by SDS-PAGE analysis; format: functional, cell-based; conditions: in the assay text read “agarose gel electrophoresis” for “SDS-PAGE analysis”
Method in brief: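 HL-60 cells (2 × 10⁶/3 ml/well) treated at 20 µM for 24 h. Lysed, then digested with RNase (400 µg/ml, 37 °C, 90 min) and proteinase K (200 µg/ml, 50 °C, 1 h). DNA extracted with phenol/chloroform/isoamyl alcohol and alcohol-precipitated. Run on 1.8% agarose gel at 70 V for 1 h, stained with ethidium bromide, and scored for laddering.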

Structure (SMILES) | Activity (HL-60 [1]) | Activity (HL-60 [2]) | Activity (HL-60 [3]) | inhibition of growth at 50 µM (MDA-MB-435 [4]) | IC50 (PC-3 [5]) | Activity (HL-60 [6]) | Activity (HL-60 [7]) | growth inhibition (GI) (Caco-2 [8]) | Activity (HL-60 [9]) | Activity (HL-60 [10]) | Activity (HL-60 [11]) | IC50 (Caco-2 [12]) | inhibition of growth at 50 µM (MCF7 [13]) | Activity (HL-60 [14]) | Activity (HL-60 [15]) | Activity (HL-60 [16]) | growth inhibition (GI) (MIA PaCa-2 [17]) | Activity (HL-60 [18]) | Activity (HL-60 [19]) | Activity (HL-60 [20]) | other results
CC1(C)CCc2cc(C(=O)/C=C/c3cccc([N+](=O)[O-])c3)c3c(c2O1)CCC(C)(C)O3 | Active | 42% | 71% | 88% | 8 µM | 48% | 58% | Active | Dose-dependent effect | 48% | 13% | 16 µM | 89% | 30% | 46% | Dose-dependent effect | Active | 44% | 3% | Dose-dependent effect | growth inhibition (GI) (ASPC1): Active; Activity (HL-60 [21]): 54%; IC50 (MIA PaCa-2 [22]): 18 µM; Activity (HL-60 [23]): 6%; Activity (HL-60 [24]): Dose-dependent effect; growth inhibition (GI) (MDA-MB-435 [25]): Active; inhibition of growth at 50 µM (HL-60 [26]): 92%; Activity (HL-60 [27]): Dose-dependent effect; IC50 (HL-60 [28]): 25 µM; growth inhibition (GI) (MCF7 [29]): Active; growth inhibition (GI) (PC-3 [30]): Active; inhibition of growth at 50 µM (PC-3 [31]): 72%; Activity (HL-60 [32]): Active
CC1(C)CCc2cc(C(=O)/C=C/c3ccc([N+](=O)[O-])cc3)c3c(c2O1)CCC(C)(C)O3 | Active | 44% | 53% | 78% | 26 µM | 47% | 32% | Active | Dose-dependent effect | 56% | 14% | 28 µM | 52% | 14% | 44% | Dose-dependent effect | Active | 52% | 4% | Dose-dependent effect | growth inhibition (GI) (ASPC1): Active; Activity (HL-60 [21]): 52%; IC50 (MIA PaCa-2 [22]): 45 µM; Activity (HL-60 [23]): 9%; Activity (HL-60 [24]): Dose-dependent effect; growth inhibition (GI) (MDA-MB-435 [25]): Active; inhibition of growth at 50 µM (HL-60 [26]): 91%; Activity (HL-60 [27]): Dose-dependent effect; IC50 (HL-60 [28]): 23 µM; growth inhibition (GI) (MCF7 [29]): Active; growth inhibition (GI) (PC-3 [30]): Active; inhibition of growth at 50 µM (PC-3 [31]): 61%; Activity (HL-60 [32]): Active
